Test results published in ChEMBL document CHEMBL4014307, “Diindolylmethane Derivatives: Potent Agonists of the Immunostimulatory Orphan G Protein-Coupled Receptor GPR84” (J Med Chem, 2017).
Activity calls are given as the source filed them.

Key:
[1] = target: T1, G-protein coupled receptor 84 (Homo sapiens, UniProt Q9NQS5); assay: Agonist activity at Gi coupled human GPR84 expressed in CHO cells assessed as inhibition of forskolin-induced cAMP accumulation after 15 mins in presence of [3H]-cAMP by radiometric assay; format: functional, cell-based
Summary of the method: (§1)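 Forskolin (10 µM) added with or without test compound for 15 min. Cells lysed in hot (90 °C) EDTA/Triton X-100 solution. cAMP measured radiometrically with bovine adrenal binding protein and [³H]cAMP, expressed as % of forskolin-alone response.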

[2] = target: T1, G-protein coupled receptor 84; assay: Agonist activity at Gi coupled human GPR84 expressed in CHO cells assessed as inhibition of forskolin-induced cAMP accumulation at 10 uM after 15 mins in presence of [3H]-cAMP by radiometric assay relative to decanoic acid; format: functional, cell-based; summary of the method: as §1
[3] = target: T2, Free fatty acid receptor 4 (Homo sapiens) (UniProt Q5NUL3); assay: Agonist activity at human FFAR4 expressed in CHO cells assessed as beta-arrestin recruitment at 10 uM after 90 mins by beta-galactosidase complementation assay; format: cell-based
T2 sequence (whole entry): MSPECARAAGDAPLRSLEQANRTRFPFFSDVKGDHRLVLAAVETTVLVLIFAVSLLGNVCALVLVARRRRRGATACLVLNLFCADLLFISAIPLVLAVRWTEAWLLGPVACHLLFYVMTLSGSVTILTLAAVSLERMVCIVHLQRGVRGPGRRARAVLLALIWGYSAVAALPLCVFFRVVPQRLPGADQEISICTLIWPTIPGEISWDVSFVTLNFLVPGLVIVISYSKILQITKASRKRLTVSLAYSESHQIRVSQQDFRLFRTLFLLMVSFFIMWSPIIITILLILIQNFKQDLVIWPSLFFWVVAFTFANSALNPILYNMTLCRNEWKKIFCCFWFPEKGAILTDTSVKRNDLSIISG
Summary of the method: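 Human FFAR4 in CHO β-galactosidase complementation cells, 30,000 per well, serum-free F12 ~4 h before assay; final DMSO 1 %, compounds 10 µM. Agonist mode: 90 min with agonist, then detection 60 min rt dark; luminescence. 3–4 experiments in duplicate.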

[4] = target: T1, G-protein coupled receptor 84; assay: Antagonist activity at Gi coupled human GPR84 expressed in CHO cells assessed as inhibition of decanoic acid-induced receptor activation at 10 uM; format: cell-based
[5] = target: Free fatty acid receptor 1 (Homo sapiens, UniProt O14842); assay: Agonist activity at Gq protein coupled human FFAR1 expressed in human 1321N1 cells assessed as induction of intracellular calcium level at 10 uM measured at 1.2 secs time interval by Fluo-4-AM dye based fluorescence assay; format: functional, cell-based
Summary of the method: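 1321N1 astrocytoma cells retrovirally expressing human FFAR1, 50,000 per well, loaded 60 min at rt in dark with 3 µM Fluo-4-AM and 0.06 % Pluronic F-127 in HBSS. Compounds at 10 µM final; antagonist mode uses 30 min preincubation before TUG-424 (final 1 µM). Fluorescence at 520 nm (excitation 485 nm), 90 reads at 1.2 s intervals. Normalized to TUG-424 at 10 µM (agonist) or 1 µM (antagonist).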

[6] = target: T2, Free fatty acid receptor 4 (Homo sapiens); assay: Antagonist activity at human FFAR4 expressed in CHO cells assessed as inhibition of TUG-89-induced beta-arrestin recruitment at 10 uM preincubated for 30 mins followed by TUG-89 addition measured after 90 mins by beta-galactosidase complementation assay; format: cell-based
[7] = target: T1, G-protein coupled receptor 84; assay: Agonist activity at human GPR84 expressed in CHO cells assessed as beta-arrestin recruitment after 90 mins by beta-galactosidase complementation assay; format: cell-based
Summary of the method: (§2)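 CHO cells co-expressing human GPR84–β-galactosidase fragment and β-arrestin–complementary fragment, 20,000 per well. Compounds in DMSO (final ≤1 %) added for 90 min, then detection reagent for 60 min at rt; luminescence read. Three to five independent experiments in duplicate.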

[8] = target: T1, G-protein coupled receptor 84; assay: Agonist activity at human GPR84 expressed in CHO cells assessed as beta-arrestin recruitment at 10 uM after 90 mins by beta-galactosidase complementation assay relative to embelin; format: cell-based; summary of the method: as §2

Sequence of Free fatty acid receptor 1 (O14842 whole entry): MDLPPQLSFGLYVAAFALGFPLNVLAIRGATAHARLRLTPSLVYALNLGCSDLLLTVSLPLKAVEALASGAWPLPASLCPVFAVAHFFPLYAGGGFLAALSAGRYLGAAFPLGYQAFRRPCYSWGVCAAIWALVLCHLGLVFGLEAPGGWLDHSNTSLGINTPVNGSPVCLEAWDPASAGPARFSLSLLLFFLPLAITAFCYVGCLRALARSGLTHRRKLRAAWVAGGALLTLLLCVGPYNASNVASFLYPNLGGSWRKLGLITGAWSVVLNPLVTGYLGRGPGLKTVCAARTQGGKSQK
T1 sequence (Q9NQS5 whole entry): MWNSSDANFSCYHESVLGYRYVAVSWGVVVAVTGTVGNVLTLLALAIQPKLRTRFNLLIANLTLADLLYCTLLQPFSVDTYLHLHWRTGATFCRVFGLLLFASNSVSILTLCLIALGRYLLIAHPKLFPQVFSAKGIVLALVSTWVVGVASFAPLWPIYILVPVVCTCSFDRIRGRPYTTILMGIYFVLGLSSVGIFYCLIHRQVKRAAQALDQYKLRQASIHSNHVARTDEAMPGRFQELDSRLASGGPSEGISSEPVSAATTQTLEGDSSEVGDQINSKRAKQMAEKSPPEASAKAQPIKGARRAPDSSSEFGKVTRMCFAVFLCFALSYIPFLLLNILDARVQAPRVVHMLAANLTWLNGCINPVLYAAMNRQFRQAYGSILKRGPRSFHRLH

Row | EC50 [1] [µM] | Emax [2] [%] | Activity [3] | inhibition [4] | Activity [5] | inhibition [6] | EC50 [7] [µM] | Emax [8] [%] | Structure (SMILES)
1 | > 10 | -10 | inactive | inactive | inactive | inactive |  |  | COc1ccc2[nH]cc(/C=C3\C(=O)Nc4ccccc43)c2c1
2 | ≥ 10 | 45 | inactive |  | inactive | inactive | ≥ 10 | 49 | Cc1ccc2[nH]cc(Cc3c[nH]c4ccc(C)cc34)c2c1
3 | > 10 | 16 | inactive | inactive | inactive | inactive |  |  | O=C1Nc2ccc(F)cc2C1Cc1c[nH]c2ccc(F)cc12 (stereo not given)
4 | > 10 | -3 | inactive | inactive | inactive | inactive |  |  | COc1ccc(C(c2c[nH]c3ccccc23)c2c[nH]c3ccccc23)cc1
5 | > 10 | -21 | inactive | inactive | inactive | inactive |  |  | COc1ccc2[nH]cc(CC3C(=O)Nc4ccccc43)c2c1 (stereo not given)
6 | 10 | 57 | inactive |  | inactive | inactive |  |  | COC(=O)c1ccc2[nH]cc(Cc3c[nH]c4ccccc34)c2c1
7 |  | 115 | inactive |  | inactive | inactive |  | 72 | Fc1ccc2[nH]cc(Cc3c[nH]c4ccccc34)c2c1
8 | > 10 | 31 | inactive | inactive | inactive | inactive |  |  | COc1ccc2c(Cc3c[nH]c4cc(OC)ccc34)c[nH]c2c1
9 | > 10 | 5 | inactive | inactive | inactive | inactive |  |  | O=C(O)c1ccc2[nH]cc(Cc3c[nH]c4ccccc34)c2c1
10 | > 10 | 7 | inactive | inactive | inactive | inactive |  |  | O=C1Nc2ccccc2C1Cc1ccc2[nH]ccc2c1 (stereo not given)
11 | > 10 | -1 | inactive | inactive | inactive | inactive |  |  | O=C1Nc2ccccc2C1=Cc1c[nH]c2ccc(F)cc12
12 | > 10 | -10 | inactive | inactive | inactive | inactive |  |  | COc1ccc2[nH]cc(CC3C(=O)Nc4ccc(F)cc43)c2c1 (stereo not given)

Further lines, the molecule ahead of its results:

Row | Structure (SMILES) | EC50 [1] [µM] | Emax [2] [%] | Activity [3] | inhibition [4] | Activity [5] | inhibition [6] | EC50 [7] [µM] | Emax [8] [%]
13 | N#Cc1ccc2[nH]cc(Cc3c[nH]c4ccc(C#N)cc34)c2c1 | ≥ 10 | 49 | inactive | inactive | inactive | inactive |  | 
14 | Cc1ccccc1C#Cc1ccc(CCC(=O)O)cc1 |  |  |  |  | inactive |  |  | 
15 | Cc1ccc2c(Cc3c[nH]c4cc(C)ccc34)c[nH]c2c1 | > 10 | -22 | inactive | inactive | inactive | inactive |  | 
16 | Clc1ccc2[nH]cc(Cc3c[nH]c4ccc(Cl)cc34)c2c1 | 4.96 | 86 | inactive |  | inactive | inactive |  | 
17 | Clc1cccc2[nH]cc(Cc3c[nH]c4cccc(Cl)c34)c12 | 1.14 | 111 | inactive |  | inactive | inactive | > 10 | 25
18 | Fc1cc2c(Cc3c[nH]c4cc(Cl)c(F)cc34)c[nH]c2cc1Cl | 10.8 | 83 | inactive |  |  | inactive | 3.98 | 181
19 | O=[N+]([O-])c1ccc2[nH]cc(Cc3c[nH]c4ccc([N+](=O)[O-])cc34)c2c1 | > 10 | 31 | inactive | inactive | inactive | inactive |  | 
20 | O=Cc1ccc2[nH]cc(Cc3c[nH]c4ccc(C=O)cc34)c2c1 | > 10 | -4 | inactive | inactive | inactive | inactive |  | 
21 | COC(=O)c1ccc2[nH]cc(Cc3c[nH]c4ccc(C(=O)OC)cc34)c2c1 | > 10 | 11 | inactive | inactive | inactive | inactive |  | 
22 | Clc1ccc(C(c2c[nH]c3ccccc23)c2c[nH]c3ccccc23)cc1 | > 10 | -4 | inactive | inactive | inactive | inactive |  | 
23 | Fc1cc2cc[nH]c2cc1F | > 10 |  |  |  |  |  | 2.97 | 
24 | O=[N+]([O-])c1ccc(C(c2c[nH]c3ccccc23)c2c[nH]c3ccccc23)cc1 | > 10 | 6 | inactive | inactive | inactive | inactive |  | 
25 | COc1cccc2[nH]cc(Cc3c[nH]c4cccc(OC)c34)c12 | ≥ 10 | 47 | inactive | inactive | inactive | inactive |  | 
26 | O=C1Nc2ccc(F)cc2/C1=C/c1c[nH]c2ccc(F)cc12 | > 10 | 5 | inactive | inactive | inactive | inactive |  | 
27 | Brc1ccc2[nH]cc(Cc3c[nH]c4ccc(Br)cc34)c2c1 | 3.44 | 106 | inactive |  | inactive | inactive |  | 
28 | c1ccc(COc2ccc3[nH]cc(Cc4c[nH]c5ccc(OCc6ccccc6)cc45)c3c2)cc1 | > 10 | 36 | inactive | inactive | inactive | inactive |  | 
29 | COc1cccc2c(Cc3c[nH]c4c(OC)cccc34)c[nH]c12 | > 10 | 18 | inactive | inactive | inactive | inactive |  | 
30 | Fc1ccc(C(c2c[nH]c3ccccc23)c2c[nH]c3ccccc23)cc1 | > 10 | 8 | inactive | inactive | inactive | inactive |  | 
31 | Clc1cc(Cl)c2c(Cc3c[nH]c4cc(Cl)cc(Cl)c34)c[nH]c2c1 | ≥ 10 | 51 | inactive | inactive | inactive | inactive |  | 
